The values that follow come from PMC5756068 (Nature chemical biology, 2016).

For one test, the system named is Panc 02.03 cells. Briefly: Downstream effects of peptide expression, Western blot, Panc 02.03. It is filed as cell-based. In general terms: Immunoblotting shows a protein as a band on a membrane.
Test [1] concerns MDM2. The experiment in a line: shRNA-induced cell viability rescue, MDM2 knockdown. The settings on record: shRNA cells transfected with peptide; triplicate. It is filed as cell-based.
The next test deals with Mia Paca-2 cells. The experiment in a line: Downstream effects of peptide expression, Western blot, Mia Paca-2. The format is cell-based.
A short description of test [2]: Downstream effect of peptide, gels of Fig. 4 and Supplementary Fig. 7. The format is cell-based. Particulars: triplicate; cell line not stated.
In test [3] the test system is MDM2. The experiment in a line: FRET microscopy, peptide-GFP and MDM2-mCherry. It is filed as binding. The settings on record: HEK293T cells, confocal FRET microscopy, 48 h after transfection. Put shortly:
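HEK293T cells were seeded at 5 × 10^4 per well on poly-L-lysine-coated glass coverslips and kept at 37°C in 5% CO2. They were co-transfected with GFP-fused peptide and mCherry-fused target, then fixed with 4% paraformaldehyde 48 h later, washed in PBS and imaged by confocal FRET microscopy at room temperature. Laser power and PMT gain were held constant. […] excitation was used with FRET detection at […]. Net FRET was obtained by subtracting GFP bleed-through and mCherry direct emission. Controls expressed GFP and/or mCherry alone.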

The test system of test [4] is RWP1 cells. The experiment in a line: Downstream effects of peptide expression, Western blot, RWP1. The format is cell-based, human.
In the next test the test system is HEK293T cells. Briefly: Downstream effects of peptide expression, Western blot, HEK293T. The format is cell-based, human.
In test [5] the test system is AKT (S473) phosphorylation in RWP1 cells. Briefly: Serum-induced AKT. It is filed as cell-based, human. The settings on record: RWP1 starved 24 hours, 10% FBS for 20 minutes; Western blot. In short, it runs like this:
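Peptide expressed or not in RWP1 cells, which were starved 24 h and then given 10% FBS for 20 min. Lysate proteins run on 10% Bis-Tris SDS-PAGE and transferred to PVDF. Blots probed with anti-AKT (1:1000) or anti-phospho-AKT S473 (1:1000), then HRP secondary (1:2500), with ECL detection. Paired with HEK293T cells treated the same way.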

Test [6] relates to RWP1 cells. The experiment in a line: Cell viability with synthetic lipidated peptides, RWP1. It is filed as cell-based, human. The settings on record: duplicate.
Another test deals with cell cycle. Briefly: FACS analysis of cell cycle. It is filed as cell-based. The settings on record: triplicate. For orientation: In flow cytometry, cells or beads pass a laser one at a time.
In another test the test system is SFN. Briefly: shRNA-induced cell viability rescue, SFN knockdown. The format is cell-based. Particulars: shRNA cells transfected with peptide; triplicate.
In a further test the test system is GCHFR. The experiment in a line: shRNA-induced cell viability rescue, GCHFR knockdown. The format is cell-based. Particulars: shRNA cells transfected with peptide; triplicate.

As for ETFSDLW, the p21 level result with Panc 02.03 cells, with Mia Paca-2 cells and in the test with RWP1 cells [4] was “increase in p21 levels” throughout. The p53 level result in the test on Panc 02.03 cells, with Mia Paca-2 cells and with RWP1 cells [4] was “decrease in degradation of p53” in each case. For the same substance, in the test with MDM2 [1], the “rescue of peptide phenotype by knockdown of MDM2” value is listed as “showed rescue of the peptide phenotype”. Also, the P53 level entry in [2] is given as “increasing P53 levels”. Further, the “FRET signal with MDM2” value in the test with MDM2 [3] is reported as “Positive FRET signals”.

With KFFCTIL, the p21 level entry in the test on Panc 02.03 cells and in the test with RWP1 cells [4] was “increased the expression of p21” each time. Moreover, the “phospho-AKT (S473) level” value in the test on Panc 02.03 cells was “decrease of the level of phospho-AKT (S473)”; in the test with HEK293T cells, “did not affect the level of phospho-AKT”; in the test with RWP1 cells [4] it was “decrease of the level of phospho-AKT (S473)”. Moreover, the “serum-induced AKT phosphorylation” value in test [5] was “inhibited the increase in AKT phosphorylation”.

Regarding PSSLAYSLKKH, the p21 level result is “accumulation of p53 and p21” with Panc 02.03 cells; “accumulation of p53 and p21” in the test with Mia Paca-2 cells; “did not affect the level of p53 and p21” with HEK293T cells; “accumulation of p53 and p21” in the test with RWP1 cells [4]. Besides, the p53 level result in the test on Panc 02.03 cells is “accumulation of p53 and p21”; in the test with Mia Paca-2 cells it was “accumulation of p53 and p21”; in the test on HEK293T cells, “did not affect the level of p53 and p21”; in the test with RWP1 cells [4] it was “accumulation of p53 and p21”.

Pal-NPFREKKFFCTIL-NH2 [GNG4-1]: the “effect on cell viability (in words)” value in the test on RWP1 cells [6] is “strong dosage dependent effects on cell viability”.

Turning to Pal-PSSLAYSLKKH-OH [INCENP-1], the “effect on cell viability (in words)” value in the test with RWP1 cells [6] is “strong dosage dependent effects on cell viability”.

As to Pal-RTLSQLYCSYGPLT-OH [MUS81-1], the “effect on cell viability (in words)” value in the test on RWP1 cells [6] is listed as “strong dosage dependent effects on cell viability”.

For the substance RTLSQLYCSYGPLT, the p21 level entry in the test on Panc 02.03 cells is “increases the expression of p53 and p21”; in the test with RWP1 cells [4], “increases the expression of p53 and p21”. The p53 level result is “increases the expression of p53 and p21” in the test on Panc 02.03 cells; “increases the expression of p53 and p21” with RWP1 cells [4].

As to TEGPDSD, the “cyclin A2 expression” value with Panc 02.03 cells is “increase of cyclin A2 expression”. In the test on Mia Paca-2 cells, the cdc2 expression entry was “reduced expression of both cyclin B1 and cdc2”; the “cyclin A2 expression” value is on record as “increase of cyclin A2 expression”; the “cyclin B1 expression” value was “reduced expression of both cyclin B1 and cdc2”. In addition, the “effect on cell cycle” value in the test on cell cycle (FACS, DAPI, 24, 72 and 120 hours, cell line not stated) is listed as “cell cycle arrest in G2”. Moreover, in the test with cell cycle (different time points), the “percentage of GFP positive cells vs GFP alone” value was “similar”. In test [2], the cdc2 level result was “decrease in cyclin B1 and cdc2 levels”; the “cyclin A level” value is on record as “increase in cyclin A”; the “cyclin B1 level” value is “decrease in cyclin B1 and cdc2 levels”. In the test on SFN, the “rescue of peptide phenotype by knockdown of SFN” value is “showed rescue of the peptide phenotype”. In addition, in the test on RWP1 cells [4], the cdc2 expression result is “reduced expression of both cyclin B1 and cdc2”; the “cyclin A2 expression” value is listed as “increase of cyclin A2 expression”; the “cyclin B1 expression” value was “reduced expression of both cyclin B1 and cdc2”.

For VWCLHKE, in the test on GCHFR, the “rescue of peptide phenotype by knockdown of GCHFR” value is reported as “showed rescue of the peptide phenotype”.
